According to ChEMBL document CHEMBL1145787, “Synthesis and structure-activity relationship of N-substituted 4-arylsulfonylpiperidine-4-hydroxamic acids as novel, orally active matrix metalloproteinase inhibitors for the treatment of osteoarthritis” (J Med Chem, 2003):

Assays:
[1] = Time of peak concentration of compound was determined in rat at 25 mg/kg orally; format: ADME, organism-based; set-up: dose 25 mg/kg, route oral; conditions: in vivo, po
In short: (§1)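 Single oral dose of 25 mg/kg in Sprague–Dawley rats, New Zealand rabbits, Beagle dogs and Cynomolgus monkeys. Mean plasma pharmacokinetics; Cmax is the maximum plasma concentration and Tmax is the time of peak concentration.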

[2] = Apparent elimination half life of compound was determined in dogt at 5 mg/kg intravenously admn.; format: ADME, organism-based, Canis lupus familiaris; set-up: dose 5 mg/kg, route intravenous; conditions: dog, in vivo, iv
In short: (§2)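 Single-dose PK in Sprague–Dawley rats, New Zealand rabbits, Beagle dogs and cynomolgus monkeys. Dosing was 25 mg/kg oral or 5 mg/kg iv. Plasma concentration–time profiles gave the apparent elimination half-life (T1/2) and the area under the concentration–time curve (AUC). Parameters are reported as means.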

[3] = Time of peak concentration of compound was determined in dog at 25 mg/kg orally; format: ADME, organism-based, Canis lupus familiaris; set-up: dose 25 mg/kg, route oral; conditions: in vivo, po; in short: as §1
[4] = Area under concentration-time curve of compound was determined in rabbit at 25 mg/kg orally; format: ADME, organism-based, Oryctolagus cuniculus; set-up: dose 25 mg/kg, route oral; conditions: in vivo, po; in short: as §2
[5] = Volume of distribution at steady state of compound was determined in rabbit at 5 mg/kg intravenously admn.; format: ADME, organism-based, Oryctolagus cuniculus; set-up: dose 5 mg/kg, route intravenous; conditions: in vivo, iv, read-out: Vdss
In short: (§3)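 Single iv dose of 5 mg/kg in Sprague–Dawley rats, New Zealand rabbits, Beagle dogs and Cynomolgus monkeys. Mean plasma pharmacokinetics: C0 is the concentration at T=0, Vdss the volume of distribution at steady state, and CLT the total clearance.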

Stromelysin-1 = Stromelysin-1 (Homo sapiens, UniProt P08254); test: Inhibition of Matrix metalloprotease-3
In short: (§4)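 Each inhibitor concentration was tested in triplicate. IC50 came from a four-parameter logistic fit of data within a single experiment and is reported as the mean of the triplicate values.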

[6] = Total clearance of compound was determined in rat at 5 mg/kg intravenously admn.; format: ADME, organism-based; set-up: dose 5 mg/kg, route intravenous; conditions: in vivo, iv, read-out: CLT; in short: as §3
[7] = Area under concentration-time curve of compound was determined in rat at 25 mg/kg orally; format: ADME, organism-based; set-up: dose 25 mg/kg, route oral; conditions: in vivo, po; in short: as §2
[8] = Apparent elimination half life of compound was determined in rat at 5 mg/kg intravenously admn.; format: ADME, organism-based; set-up: dose 5 mg/kg, route intravenous; conditions: in vivo, iv; in short: as §2
Neutrophil collagenase = Neutrophil collagenase (Homo sapiens, UniProt P22894); test: Inhibition of Matrix metalloprotease-8; in short: as §4
Matrilysin = target: T1, Matrilysin (Homo sapiens, UniProt P09237); test: Inhibition of Matrix metalloprotease-7; in short: as §4
T1 sequence (P09237 whole entry): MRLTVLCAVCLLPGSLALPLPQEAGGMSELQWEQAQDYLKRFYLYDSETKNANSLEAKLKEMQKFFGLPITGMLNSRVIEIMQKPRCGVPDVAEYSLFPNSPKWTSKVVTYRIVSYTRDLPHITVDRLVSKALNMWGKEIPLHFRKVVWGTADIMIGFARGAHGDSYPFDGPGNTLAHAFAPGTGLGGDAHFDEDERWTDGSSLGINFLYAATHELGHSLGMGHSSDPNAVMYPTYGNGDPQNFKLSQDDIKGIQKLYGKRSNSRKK

[9] = Peak concentration of compound at Time = 0 was determined in rabbit at 5 mg/kg intravenously admn.; format: ADME, organism-based, Oryctolagus cuniculus; set-up: dose 5 mg/kg, route intravenous; conditions: in vivo, iv; in short: as §3
[10] = Volume of distribution at steady state of compound was determined in dog at 5 mg/kg intravenously admn.; format: ADME, organism-based, Canis lupus familiaris; set-up: dose 5 mg/kg, route intravenous; conditions: in vivo, iv, read-out: Vdss; in short: as §3
[11] = Apparent elimination half life of compound was determined in rabbit at 25 mg/kg orally; format: ADME, organism-based, Oryctolagus cuniculus; set-up: dose 25 mg/kg, route oral; conditions: in vivo, po; in short: as §2
[12] = Apparent elimination half life of compound was determined in monkey at 25 mg/kg orally; format: ADME, organism-based; set-up: dose 25 mg/kg, route oral; conditions: simiiformes, in vivo, po; in short: as §2
[13] = Oral bioavailability of compound was determined in dog at 25 mg/kg orally; format: ADME, organism-based, Canis lupus familiaris; conditions: in vivo, read-out: Bioavailabiility
[14] = Oral bioavailability of compound was determined in rat at 25 mg/kg orally; format: ADME, organism-based; conditions: in vivo, read-out: Bioavailabiility
[15] = Peak concentration of compound at Time = 0 was determined in dog at 5 mg/kg intravenously admn.; format: ADME, organism-based, Canis lupus familiaris; set-up: dose 5 mg/kg, route intravenous; conditions: in vivo, iv; in short: as §3
[16] = Maximum plasma concentration of compound was determined in rabbit at 25 mg/kg orally; format: ADME, organism-based, Oryctolagus cuniculus; set-up: dose 25 mg/kg, route oral; conditions: po; in short: as §1
Oryctolagus cuniculus = test: Effect of compound on cartilage in surgically induced osteoarthritis (OA) model in rabbit at 15 mg/kg, value are relative to activity of RS-130830 (7.9+/-1.5) at 25 mg/kg; format: ADME, organism-based, Cartilage tissue; conditions: in vivo
In short: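 Rabbits had anterior cruciate ligament transection plus meniscectomy in one knee, with sham surgery on the contralateral knee. From day 10 after surgery, groups of 12 were dosed once daily by oral gavage with vehicle, test compound or the RS-130830 reference for 4 weeks. Knee joints were then collected and scored for gross pathological changes by blinded investigators.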

[17] = Total clearance of compound was determined in monkey at 5 mg/kg intravenously admn.; format: ADME, organism-based; set-up: dose 5 mg/kg, route intravenous; conditions: simiiformes, in vivo, iv, read-out: CLT; in short: as §3
[18] = Time of peak concentration of compound was determined in rabbit at 25 mg/kg orally; format: ADME, organism-based, Oryctolagus cuniculus; set-up: dose 25 mg/kg, route oral; conditions: in vivo, po; in short: as §1
[19] = Oral bioavailability of compound was determined in monkey at 25 mg/kg orally; format: ADME, organism-based; conditions: simiiformes, in vivo, read-out: Bioavailabiility
[20] = target: Matrix metalloproteinase-9 (Homo sapiens, UniProt P14780); test: In vitro inhibitory activity against matrix metalloprotease-9.
[21] = Area under concentration-time curve of compound was determined in dog at 25 mg/kg orally; format: ADME, organism-based, Canis lupus familiaris; set-up: dose 25 mg/kg, route oral; conditions: in vivo, po; in short: as §2
[22] = In vivo inhibition of Matrix metalloprotease enzyme by Sponge-wrapped cartilage assay, compared to activity of RS-130830 (20+/-2) at 5 mg/kg. po. bid; format: functional

Sequence of Matrix metalloproteinase-9 (P14780 whole entry): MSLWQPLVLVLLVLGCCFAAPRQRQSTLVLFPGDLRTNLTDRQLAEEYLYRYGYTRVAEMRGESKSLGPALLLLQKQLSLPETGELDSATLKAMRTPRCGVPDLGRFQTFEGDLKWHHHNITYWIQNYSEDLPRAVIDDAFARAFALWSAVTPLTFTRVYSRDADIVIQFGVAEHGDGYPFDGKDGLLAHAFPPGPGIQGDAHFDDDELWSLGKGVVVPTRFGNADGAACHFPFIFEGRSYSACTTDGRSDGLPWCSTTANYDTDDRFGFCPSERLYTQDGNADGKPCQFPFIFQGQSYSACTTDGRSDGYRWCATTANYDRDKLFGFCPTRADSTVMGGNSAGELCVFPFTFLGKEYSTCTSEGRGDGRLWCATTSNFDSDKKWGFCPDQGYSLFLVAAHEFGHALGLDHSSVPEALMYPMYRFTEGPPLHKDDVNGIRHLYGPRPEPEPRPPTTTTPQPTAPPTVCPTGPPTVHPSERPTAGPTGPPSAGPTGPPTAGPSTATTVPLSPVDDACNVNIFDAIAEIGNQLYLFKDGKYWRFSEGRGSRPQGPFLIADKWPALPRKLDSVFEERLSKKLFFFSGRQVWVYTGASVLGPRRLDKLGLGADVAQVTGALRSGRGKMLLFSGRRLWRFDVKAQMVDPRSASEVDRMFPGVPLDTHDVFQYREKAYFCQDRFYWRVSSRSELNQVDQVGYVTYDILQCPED
Sequence of Neutrophil collagenase (P22894 whole entry): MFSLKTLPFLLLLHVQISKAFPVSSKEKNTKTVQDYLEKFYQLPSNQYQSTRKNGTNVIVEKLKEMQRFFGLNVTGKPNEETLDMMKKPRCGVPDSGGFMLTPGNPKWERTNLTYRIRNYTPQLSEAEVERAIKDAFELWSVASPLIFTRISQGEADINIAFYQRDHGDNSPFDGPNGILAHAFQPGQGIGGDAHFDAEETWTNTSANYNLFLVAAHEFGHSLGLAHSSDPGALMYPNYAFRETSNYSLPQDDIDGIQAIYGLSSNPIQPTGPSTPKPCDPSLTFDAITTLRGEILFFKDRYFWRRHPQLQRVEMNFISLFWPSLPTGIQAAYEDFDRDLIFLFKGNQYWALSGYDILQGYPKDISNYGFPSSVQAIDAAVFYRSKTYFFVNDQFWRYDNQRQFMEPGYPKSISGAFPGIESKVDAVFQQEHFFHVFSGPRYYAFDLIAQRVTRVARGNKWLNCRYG
Sequence of Stromelysin-1 (P08254 whole entry): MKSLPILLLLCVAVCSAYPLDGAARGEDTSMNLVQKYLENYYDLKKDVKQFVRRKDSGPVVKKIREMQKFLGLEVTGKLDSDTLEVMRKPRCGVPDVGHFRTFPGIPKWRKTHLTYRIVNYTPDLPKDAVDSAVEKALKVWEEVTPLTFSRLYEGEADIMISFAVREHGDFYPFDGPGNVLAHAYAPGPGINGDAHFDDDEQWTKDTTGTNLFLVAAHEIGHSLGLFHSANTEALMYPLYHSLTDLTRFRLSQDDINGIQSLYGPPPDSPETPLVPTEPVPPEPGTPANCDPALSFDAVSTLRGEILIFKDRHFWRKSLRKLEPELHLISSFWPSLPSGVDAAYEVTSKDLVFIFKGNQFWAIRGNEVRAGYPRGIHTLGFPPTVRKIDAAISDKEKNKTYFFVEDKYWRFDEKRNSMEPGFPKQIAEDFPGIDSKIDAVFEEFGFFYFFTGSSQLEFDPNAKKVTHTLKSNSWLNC

Molecule O=C(NO)C1(S(=O)(=O)c2ccc(Oc3ccc(Cl)cc3)cc2)CCN(Cc2ccccc2)CC1 has a Tmax [1] of 1.5 h, a half-life [2] of 13.5 h and a Tmax [3] of 3.5 h. It also gave an AUC [4] of 363 µg·h/mL, a Vd [5] of 0.1 L/kg and an IC50 (Stromelysin-1) of 0.055 µM. The clearance [6] was 0.3 mL/min/kg, the AUC [7] was 899 µg·h/mL and the half-life [8] was 4.4 h. For the same molecule, the IC50 (Neutrophil collagenase) was 0.001 µM, the IC50 (Matrilysin) was 0.925 µM and the C0 [9] was 126 µg/mL. For the same molecule, the Vd [10] was 0.1 L/kg, the half-life [11] was 7.14 h and the half-life [12] was 20 h. It also gave a bioavailability [13] of 47%, a bioavailability [14] of 55% and a C0 [15] of 82 µg/mL. The Cmax [16] was 22.7 µg/mL, the “Average gross pathology scores+/- SE” value (Oryctolagus cuniculus) was 9.7 and the clearance [17] was 0.1 mL/min/kg. It also gave a Tmax [18] of 10 h, a bioavailability [19] of 37% and an IC50 [20] of 0.001 µM. The AUC [21] was 1810 µg·h/mL and the inhibition in vivo at 5 mg/kg [22] was 53%.
